The test system of test [1] is Aspergillus niger. Nature of the test: Antifungal activity against Aspergillus niger IMI17454 strain; na = not active. The test is classed as functional.
A further test deals with Aspergillus nidulans. As to the kind of experiment: Antifungal activity against Aspergillus nidulans CABI 0160037 strain. The test is classed as functional.
A short description of test [2]: Antifungal activity against Candida albicans NCPF 3179 strain; na = not active. The test is classed as functional.
The subject of the next test is Escherichia coli. As to the kind of experiment: Antibacterial activity against Escherichia coli NCTC 9001 strain. It counts as functional, organism-based.
The next test has as its system Enterobacter cloacae. As to the kind of experiment: Antibacterial activity against Enterobacter cloacae NCTC 10005 strain. It counts as functional, organism-based.
The test system of test [3] is Klebsiella aerogenes. As to the kind of experiment: Antibacterial activity against Klebsiella aerogenes WRL CN 345 strain. The test is classed as functional, WRL CN 375. The note with it: Klebsiella aerogenes, WRL CN 375; read-out: MIC.
Test [4] deals with Staphylococcus aureus. Nature of the test: Antibacterial activity against MRSA PHLS M1 strain; na = not active. It counts as functional, organism-based.
Test [5] relates to Mycolicibacterium fortuitum. As to the kind of experiment: Antibacterial activity against Mycobacterium fortuitum NCTC 10394 strain. It counts as functional.
Another test has as its system Proteus vulgaris. Nature of the test: Antibacterial activity against Proteus vulgaris NCTC 4175 strain. It counts as functional.
Test [6] concerns Staphylococcus aureus. Nature of the test: Antibacterial activity against Staphylococcus aureus NCTC 6571 strain; na = not active. The test is classed as functional, organism-based.
The test system of test [7] is Enterococcus faecalis. Nature of the test: Antibacterial activity against Streptococcus faecalis NCTC 775 strain; na = not active. The test is classed as functional, organism-based.
Test [8] concerns Aspergillus niger. Nature of the test: Antifungal activity against Aspergillus niger IMI17454 strain. The test is classed as functional. The note with it: Aspergillus niger; read-out: MIC.
The next test relates to Candida albicans. As to the kind of experiment: Antifungal activity against Candida albicans NCPF 3179 strain. It counts as functional. The note with it: Candida albicans; read-out: MIC.
Test [9] in a line: Antibacterial activity against Enterobacter cloacae NCTC 10005 strain. The test is classed as functional.
The subject of test [10] is Staphylococcus aureus. As to the kind of experiment: Antibacterial activity against methicillin-resistant Staphylococcus aureus (MRSA) PHLS M1 strain. The test is classed as functional. In short, it runs like this:
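Read-out is the minimum inhibitory concentration, reported in µM. Amoxycillin is tested alongside as the reference antibiotic.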

The subject of test [11] is Staphylococcus aureus. Nature of the test: Antibacterial activity against Staphylococcus aureus NCTC 6571 strain. It counts as functional.
In test [12] the test system is Enterococcus faecalis. As to the kind of experiment: Antibacterial activity against Streptococcus faecalis NCTC 775 strain. It counts as functional.
Test [13] is described as follows: Antibacterial activity against Proteus vulgaris NCTC 4175 strain; na = not active. It counts as functional.
Test [14] relates to Klebsiella aerogenes. Nature of the test: Antibacterial activity against Klebsiella aerogenes WRL CN 345 strain; na = not active. It counts as functional, organism-based.

Values after ≈ are worked out from the molar mass of the structure shown. Active and inactive are the calls of the source. The calls are words filed in the database; no cut-off is given here.

By MIC is commonly meant the lowest concentration that inhibits growth of the organism. In the case of `CCn1cc(NC(=O)c2cc(NC(=O)c3cc(NC=O)cn3C)cn2C)nc1C(=O)NCCCN(C)C`, the MIC result (in the test with Aspergillus niger [1]; in [2]; in the test with Escherichia coli; with Enterobacter cloacae; in the test on Staphylococcus aureus [4]; in the test with Staphylococcus aureus [6]) was “inactive” each time. Moreover, the MIC entry with Enterococcus faecalis [7] was “inactive”. Besides, the minimal inhibitory concentration (MIC) with Aspergillus nidulans was 160 µM (≈ 81.9 µg/mL); in the test on Klebsiella aerogenes [3], 40 µM (≈ 20.5 µg/mL); in [5], 160 µM (≈ 81.9 µg/mL); with Proteus vulgaris, 160 µM (≈ 81.9 µg/mL).

Regarding `CC(C)n1cc(NC(=O)c2cc(NC(=O)c3cc(NC=O)cn3C(C)C)cn2C(C)C)cc1C(=O)NCCCN(C)C`, the MIC with Aspergillus niger [8] is 72 µM (≈ 41.8 µg/mL); in the test with Aspergillus nidulans, 72 µM (≈ 41.8 µg/mL); with Candida albicans, 144 µM (≈ 83.6 µg/mL); in test [9], 36 µM (≈ 20.9 µg/mL); in the test with Klebsiella aerogenes [3], 36 µM (≈ 20.9 µg/mL); in the test with Staphylococcus aureus [10] it was 144 µM (≈ 83.6 µg/mL). For the same molecule, the MIC in [5] turned out to be 72 µM (≈ 41.8 µg/mL); with Proteus vulgaris, 144 µM (≈ 83.6 µg/mL); against Staphylococcus aureus [11], 144 µM (≈ 83.6 µg/mL); with Enterococcus faecalis [12], 72 µM (≈ 41.8 µg/mL). Further, the MIC result with Escherichia coli was “inactive”.

As for `COc1cccc(C(=O)Nc2cc(C(=O)Nc3cc(C(=O)Nc4cc(C(=O)NCCCN5CCN(C)CC5)n(C)c4)n(CCC(C)C)c3)n(C)c2)c1`, the MIC with Aspergillus niger [8] was found to be 121 µM (≈ 86.4 µg/mL); in the test with Aspergillus nidulans, 30.2 µM (≈ 21.6 µg/mL); in the test with Candida albicans, 121 µM (≈ 86.4 µg/mL); in test [9], 121 µM (≈ 86.4 µg/mL); in the test on Klebsiella aerogenes [3] it was 121 µM (≈ 86.4 µg/mL); with Staphylococcus aureus [10], 121 µM (≈ 86.4 µg/mL). Also, the minimal inhibitory concentration (MIC) is 121 µM (≈ 86.4 µg/mL) in test [5], 121 µM (≈ 86.4 µg/mL) in the test with Proteus vulgaris, 60 µM (≈ 42.8 µg/mL) against Staphylococcus aureus [11] and 60.4 µM (≈ 43.1 µg/mL) with Enterococcus faecalis [12]. Also, the MIC entry with Escherichia coli is “inactive”.

Turning to `CC(C)c1sc(NC(=O)c2cc(NC(=O)c3cc(NC=O)cn3C)cn2C)nc1C(=O)NCCCN(C)C`, the minimal inhibitory concentration (MIC) in the test with Aspergillus niger [8] was determined as 76.1 µM (≈ 41.3 µg/mL); with Aspergillus nidulans it was 76.1 µM (≈ 41.3 µg/mL); with Candida albicans it was 76.1 µM (≈ 41.3 µg/mL); in test [9] it was 76.2 µM (≈ 41.4 µg/mL); in the test on Klebsiella aerogenes [3], 76.2 µM (≈ 41.4 µg/mL); with Staphylococcus aureus [10] it was 38.1 µM (≈ 20.7 µg/mL). For the same molecule, the MIC in test [5] is 19 µM (≈ 10.3 µg/mL); against Proteus vulgaris, 9.5 µM (≈ 5.16 µg/mL); in the test with Staphylococcus aureus [11], 4.7 µM (≈ 2.55 µg/mL); in the test with Enterococcus faecalis [12], 9.5 µM (≈ 5.16 µg/mL). Also, the MIC result in the test with Escherichia coli was “inactive”.

In the case of `CN(C)CCCNC(=O)c1cc(NC(=O)c2cc(NC(=O)c3cc(NC=O)cn3C)cn2CC2CC2)cn1C`, the MIC entry (with Aspergillus niger [1]; with Escherichia coli; in test [13]) was “inactive” in each case. Moreover, the MIC with Aspergillus nidulans was 153 µM (≈ 82.1 µg/mL); in the test with Candida albicans, 76.9 µM (≈ 41.3 µg/mL); in [9] it was 76.9 µM (≈ 41.3 µg/mL); in the test on Klebsiella aerogenes [3], 38.4 µM (≈ 20.6 µg/mL); in the test with Staphylococcus aureus [10], 76.9 µM (≈ 41.3 µg/mL); in test [5], 38.4 µM (≈ 20.6 µg/mL). Also, the MIC with Staphylococcus aureus [11] worked out at 153 µM (≈ 82.1 µg/mL); in the test with Enterococcus faecalis [12] it was 76.9 µM (≈ 41.3 µg/mL).

`COc1cccc(C(=O)Nc2cc(C(=O)Nc3cc(C(=O)Nc4cc(C(=O)NCCCN(C)C)n(C)c4)n(CCC(C)C)c3)n(C)c2)c1`: the MIC result (in the test with Aspergillus niger [1]; in test [2]; with Escherichia coli; in the test on Enterobacter cloacae; in the test on Klebsiella aerogenes [14]; in test [13]) was “inactive” in each case. Besides, the minimal inhibitory concentration (MIC) in the test with Staphylococcus aureus [10] turned out to be 2 µM (≈ 1.32 µg/mL); in [5], 32.4 µM (≈ 21.3 µg/mL); against Staphylococcus aureus [11] it was 16.2 µM (≈ 10.7 µg/mL); against Enterococcus faecalis [12], 16.2 µM (≈ 10.7 µg/mL).

Turning to `CC(=O)Nc1cc(C(=O)Nc2cc(C(=O)Nc3cc(C(=O)NCCCN4CCCC4)n(C)c3)n(C)c2)n(C)c1`, the MIC in the test on Aspergillus niger [8] came out at 153 µM (≈ 82.1 µg/mL); against Aspergillus nidulans it was 153 µM (≈ 82.1 µg/mL); in test [9], 153 µM (≈ 82.1 µg/mL); in the test with Klebsiella aerogenes [3] it was 153 µM (≈ 82.1 µg/mL); in test [5] it was 76.9 µM (≈ 41.3 µg/mL); in the test on Enterococcus faecalis [12], 153 µM (≈ 82.1 µg/mL). Moreover, the MIC entry (in [2]; in the test with Escherichia coli; in the test with Staphylococcus aureus [4]; in test [13]; in the test with Staphylococcus aureus [6]) was “inactive” each time.

With `CN(C)CCCNC(=O)c1cc(NC(=O)c2cc(NC(=O)c3cc(NC=O)cn3C)cn2C2CCCC2)cn1C`, the MIC result (in the test on Aspergillus niger [1]; in the test with Escherichia coli; with Enterobacter cloacae; in the test on Klebsiella aerogenes [14]; in test [13]) was “inactive” throughout. Further, the minimum inhibitory concentration (MIC) with Candida albicans was 75.3 µM (≈ 41.5 µg/mL); against Staphylococcus aureus [10], 75.3 µM (not active) (≈ 41.5 µg/mL); in test [5], 75.3 µM (≈ 41.5 µg/mL); in the test on Staphylococcus aureus [11] it was 75 µM (≈ 41.3 µg/mL); against Enterococcus faecalis [12], 75 µM (≈ 41.3 µg/mL).

For `CC(C)c1sc(NC(=O)c2cc(NC=O)cn2C)nc1C(=O)Nc1cc(C(=O)NCCCN(C)C)n(C)c1`, the MIC amounted to 38.1 µM (≈ 20.7 µg/mL) with Aspergillus niger [8]; 9.5 µM (≈ 5.16 µg/mL) against Aspergillus nidulans; 38.1 µM (≈ 20.7 µg/mL) with Candida albicans; 9.5 µM (≈ 5.16 µg/mL) in test [9]; 38.1 µM (≈ 20.7 µg/mL) in the test on Klebsiella aerogenes [3]; 19.1 µM (≈ 10.4 µg/mL) in the test with Staphylococcus aureus [10]. Besides, the MIC in test [5] amounted to 19 µM (≈ 10.3 µg/mL); in the test with Staphylococcus aureus [11], 4.8 µM (≈ 2.6 µg/mL); in the test on Enterococcus faecalis [12], 9.5 µM (≈ 5.16 µg/mL). Also, the MIC entry (with Escherichia coli; in test [13]) was “inactive” throughout.

Values taken from ChEMBL document CHEMBL1137088, “Distamycin analogues with enhanced lipophilicity: synthesis and antimicrobial activity” (2004).
